From ChEMBL document CHEMBL1141268, “Glycogen synthase kinase-3 (GSK-3) inhibitory activity and structure-activity relationship (SAR) studies of the manzamine alkaloids. Potential for Alzheimer's disease” (J Nat Prod, 2007)
Calls of active or inactive are those of the source. The calls are words filed in the database; no cut-off is given here.

How the values were obtained:
[1] = target: T1, Glycogen synthase kinase-3 beta (Homo sapiens, UniProt P49841); assay: Inhibition of human recombinant GSKbeta at 25 uM
Procedure, shortened: (§1)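 Recombinant human GSK-3β in 11 mM MOPS pH 7.4, 0.2 mM EDTA, 1.25 mM EGTA, 26.25 mM MgCl2, 0.25 mM orthovanadate. Substrate was 62.5 µM GS-2 peptide, with γ-[33P]ATP plus unlabeled ATP at 12.5 µM final. Reaction ran 30 min at 30 °C. Aliquots were spotted on P81 phosphocellulose, washed and scintillation-counted. IC50 came from nonlinear regression of inhibition curves.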
Target sequence in this assay (P49841 whole entry, looked up): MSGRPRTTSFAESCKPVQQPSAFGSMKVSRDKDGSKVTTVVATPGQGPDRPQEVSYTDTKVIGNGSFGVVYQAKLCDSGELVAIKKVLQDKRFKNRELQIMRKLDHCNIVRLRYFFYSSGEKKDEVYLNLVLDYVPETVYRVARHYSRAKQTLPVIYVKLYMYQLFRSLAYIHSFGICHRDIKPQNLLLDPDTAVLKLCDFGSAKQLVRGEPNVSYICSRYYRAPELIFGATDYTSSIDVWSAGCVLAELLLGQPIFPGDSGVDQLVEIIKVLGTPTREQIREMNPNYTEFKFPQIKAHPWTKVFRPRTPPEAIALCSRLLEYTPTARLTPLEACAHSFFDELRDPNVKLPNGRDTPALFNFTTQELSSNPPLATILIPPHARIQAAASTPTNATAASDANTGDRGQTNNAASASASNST

[2] = target: T1, Glycogen synthase kinase-3 beta; assay: Inhibition of human recombinant GSKbeta; procedure, shortened: as §1
Target sequence in this assay (P49841 whole entry): as the sequence (P49841 whole entry, looked up) above

[3] = Inhibition of recombinant PKA
Procedure, shortened: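 Recombinant PKA catalytic subunit in ADBI buffer with Kemptide substrate and 35 µM unlabeled ATP. Incubated 20 min; otherwise as the other kinase assays (γ-[33P]ATP, P81 filter binding, scintillation counting).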

[4] = target: Glycogen synthase kinase-3 alpha (Homo sapiens) (UniProt P49840); assay: Inhibition of recombinant GSKalpha
Procedure, shortened: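 Recombinant GSK-3α, run as the GSK-3β radiometric protocol: MOPS pH 7.4 buffer with EDTA, EGTA, MgCl2 and orthovanadate, plus γ-[33P]ATP. GS-2 peptide at 20 µM final and ATP at 26 µM. Incubated 12 min, then P81 filter binding and scintillation counting. IC50 by nonlinear regression.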

[5] = target: Cyclin-dependent kinase 5/CDK5 activator 1 (Homo sapiens, UniProt Q00535); assay: Inhibition of human recombinant CDK5/p35; format: protein-complex assay
Procedure, shortened: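 Human recombinant cdk5-p35 with histone H1 substrate, run as the GSK-3β protocol: 11 mM MOPS pH 7.4, 0.2 mM EDTA, 1.25 mM EGTA, 26.25 mM MgCl2, 0.25 mM sodium orthovanadate, γ-[33P]ATP plus unlabeled ATP (12.5 µM final). Incubated 30 min at 30 °C, spotted on P81 phosphocellulose, washed, scintillation counted. IC50 by nonlinear regression of inhibition curves.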

[6] = target: Cyclin-dependent kinase 1 (Homo sapiens) (UniProt P06493); assay: Inhibition of recombinant CDK1
Procedure, shortened: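 Recombinant CDK-1 in ADBI buffer (20 mM MOPS pH 7.2, 25 mM β-glycerol phosphate, 5 mM EGTA, 1 mM sodium orthovanadate). Histone H1 substrate at […] and ATP at 22 µM final. Reaction run 15 min at 30 °C.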

[7] = Inhibition of recombinant MAPK
Procedure, shortened: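 ERK1 (recombinant MAP kinase) in ADBI buffer (20 mM MOPS pH 7.2, 25 mM β-glycerol phosphate, 5 mM EGTA, 1 mM sodium orthovanadate) with 10 µg myelin basic protein as substrate. ATP at 20 µM final. Incubated 15 min; otherwise as the GSK-3β radiometric P81 filter assay.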

Glycogen synthase kinase-3 alpha (Homo sapiens), sequence (P49840 2-483 limits assumed): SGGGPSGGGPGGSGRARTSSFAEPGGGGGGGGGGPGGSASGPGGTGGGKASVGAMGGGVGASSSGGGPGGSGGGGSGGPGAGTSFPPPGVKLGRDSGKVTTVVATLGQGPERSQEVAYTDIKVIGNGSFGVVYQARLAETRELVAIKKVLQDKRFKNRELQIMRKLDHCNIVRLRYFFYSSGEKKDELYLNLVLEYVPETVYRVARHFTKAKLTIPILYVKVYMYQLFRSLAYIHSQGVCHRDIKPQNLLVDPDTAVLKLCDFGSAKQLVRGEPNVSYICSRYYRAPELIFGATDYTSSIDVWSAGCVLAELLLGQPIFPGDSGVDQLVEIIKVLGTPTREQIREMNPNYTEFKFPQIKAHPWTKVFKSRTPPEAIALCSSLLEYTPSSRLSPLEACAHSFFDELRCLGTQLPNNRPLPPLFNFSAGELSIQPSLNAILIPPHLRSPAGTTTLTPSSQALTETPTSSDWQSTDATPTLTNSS
Cyclin-dependent kinase 5/CDK5 activator 1, sequence (Q00535 whole entry): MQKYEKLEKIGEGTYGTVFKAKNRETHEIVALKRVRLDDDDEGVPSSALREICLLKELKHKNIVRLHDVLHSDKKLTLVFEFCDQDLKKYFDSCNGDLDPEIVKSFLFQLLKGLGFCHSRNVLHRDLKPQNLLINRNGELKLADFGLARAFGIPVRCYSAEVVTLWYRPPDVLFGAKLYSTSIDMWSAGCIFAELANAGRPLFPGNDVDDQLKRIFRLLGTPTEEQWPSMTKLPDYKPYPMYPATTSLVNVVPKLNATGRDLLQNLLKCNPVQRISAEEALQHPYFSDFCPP
Cyclin-dependent kinase 5/CDK5 activator 1, sequence (Q15078 whole entry, further chain): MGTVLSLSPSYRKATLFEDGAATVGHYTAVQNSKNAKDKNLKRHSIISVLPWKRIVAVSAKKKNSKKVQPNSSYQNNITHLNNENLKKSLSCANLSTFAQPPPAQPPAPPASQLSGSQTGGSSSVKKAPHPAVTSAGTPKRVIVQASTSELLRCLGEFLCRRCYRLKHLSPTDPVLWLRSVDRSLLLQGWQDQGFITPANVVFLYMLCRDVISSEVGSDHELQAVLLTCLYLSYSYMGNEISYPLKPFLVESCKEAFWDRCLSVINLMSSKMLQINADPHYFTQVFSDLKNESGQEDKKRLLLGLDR
Cyclin-dependent kinase 1 (Homo sapiens), sequence (P06493 whole entry, looked up): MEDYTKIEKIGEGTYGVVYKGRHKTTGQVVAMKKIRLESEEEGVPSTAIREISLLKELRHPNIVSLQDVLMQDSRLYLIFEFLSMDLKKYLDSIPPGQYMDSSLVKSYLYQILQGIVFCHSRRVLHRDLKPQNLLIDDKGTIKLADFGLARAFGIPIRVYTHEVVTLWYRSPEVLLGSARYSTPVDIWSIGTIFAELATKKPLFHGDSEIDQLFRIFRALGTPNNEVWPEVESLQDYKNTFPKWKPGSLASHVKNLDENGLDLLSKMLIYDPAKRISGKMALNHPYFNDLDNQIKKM

SMILES | inhibition [1] | IC50 [2] | further results
O[C@]12C=C(c3nccc4c3[nH]c3ccccc34)C3CCN(CCCC/C=C\CC1)C[C@@]31C[C@]34CC[C@H](CCCN3[C@H]12)O4 (stereo not given in full) | 88.4% | – | –
O[C@]12C=C(c3nccc4c3[nH]c3ccccc34)[C@@H]3CCN(CCCCCCCC1)C[C@@]31C[C@@H]3CCCCCCN3[C@H]12 | 0% | – | –
COC(=O)CCCCn1c2ccccc2c2ccnc(C3=C[C@@]4(O)CC/C=C\CCCCN5CCC3[C@]3(C[C@@H]6/C=C\CCCCN6[C@H]34)C5)c21 (stereo not given in full) | 3% | – | –
CC(=O)Oc1cccc2c1[nH]c1c(C3=C/C4=C/C/C=C\CCCCN5CCC3[C@]3(C[C@@H]6/C=C\CCCCN6[C@@H]43)C5)nccc12 (stereo not given in full) [12,13-DEHYDRO-8-O-ACETYLMANZAMINE A] | 79.1% | 4.8 µM | –
Oc1ccc2[nH]c3c(C4=C[C@@]5(O)CC/C=C\CCCCN6CCC4[C@]4(C[C@@H]7/C=C\CCCCN7[C@H]45)C6)nccc3c2c1 (stereo not given in full) | 74.3% | 16.6 µM | –
CC(C)COc1cccc2c3ccnc(C4=C[C@@]5(O)CC/C=C\CCCCN6CCC4[C@]4(C[C@@H]7/C=C\CCCCN7[C@H]45)C6)c3n(CC(C)C)c12 (stereo not given in full) | 24.2% | – | –
CCCCCCCCCCCCn1c2ccccc2c2ccnc(C3=C[C@@]4(O)CC/C=C\CCCCN5CC[C@@H]3[C@]3(C[C@@H]6/C=C\CCCCN6[C@H]34)C5)c21 | 0% | – | –
O=C1CCCN2[C@@H](CC1)C[C@]13CN4CCCC/C=C\CC[C@](O)(C=C(c5nccc6c5[nH]c5ccccc56)C1CC4)[C@H]23 (stereo not given in full) [MANZAMINE E] | – | 25 µM | –
COc1cccc2c3ccnc(C4=C[C@@]5(O)CC/C=C\CCCCN6CCC4[C@]4(C[C@@H]7/C=C\CCCCN7[C@H]45)C6)c3n(C)c12 (stereo not given in full) | 72.4% | – | –
CCOc1cccc2c3ccnc(C4=C[C@@]5(O)CC/C=C\CCCCN6CCC4[C@]4(C[C@@H]7/C=C\CCCCN7[C@H]45)C6)c3n(CC)c12 (stereo not given in full) [9-N-ETHYL-8-ETHOXY-MANZAMINE A] | 78% | 10.4 µM | –
Cc1ccc(S(=O)(=O)Oc2cccc3c2[nH]c2c(C4=C[C@@]5(O)CC/C=C\CCCCN6CCC4[C@]4(C[C@H]7/C=C\CCCCN7[C@H]45)C6)nccc23)cc1 (stereo not given in full) | 80.4% | – | –
O[C@]12C=C(c3nccc4c3[nH]c3ccccc34)[C@@H]3CCN(CCCC/C=C\CC1)C[C@@]31C[C@@H]3/C=C\CCCCN3[C@H]12 [MANZAMINE A] | – | 10.2 µM | Activity [3]: inactive; Activity [4]: inactive; IC50 [5]: 1.5 µM; Activity [6]: inactive; Activity [7]: inactive
C1=C(c2nccc3c2[nH]c2ccccc23)C2CCN3CCCC/C=C\C/C=C/1[C@@H]1N4CCCC/C=C\[C@H]4C[C@]21C3 (stereo not given in full) [12,13-DEHYDROMANZAMINE A] | 71.2% | 5.4 µM | –
Oc1cccc2c1[nH]c1c(C3=C[C@@]4(O)CCCCCCCCN5CCC3[C@]3(C[C@@H]6CCCCCCN6[C@H]34)C5)nccc12 (stereo not given in full) | 29% | – | –
Oc1cccc2c1[nH]c1c(C3=C[C@@]4(O)CC/C=C\CCCCN5CC[C@@H]3[C@]3(CC6/C=C\CCCCN6[C@H]34)C5)nccc12 (stereo not given in full) | – | 4.8 µM | –
CC(=O)Nc1nc(C)c(S(=O)(=O)Oc2cccc3c2[nH]c2c(C4=C[C@@]5(O)CC/C=C\CCCCN6CCC4[C@]4(C[C@@H]7CCC(=O)CCCN7[C@H]45)C6)nccc23)s1 (stereo not given in full) | 78.8% | 8.5 µM | –
O=C1CCCN2[C@@H](CC1)C[C@]13CN4CCCC/C=C\CC[C@](O)(C=C(c5nccc6c5[nH]c5c(OS(=O)(=O)c7ccc(Cl)cc7)cccc56)C1CC4)[C@H]23 (stereo not given in full) | 76.7% | 7.2 µM | –
O=C1CCCN2[C@@H](CC1)C[C@]13CN4CCCC/C=C\CC[C@](O)(C=C(c5nccc6c5[nH]c5c(OS(=O)(=O)c7ccc(Br)cc7)cccc56)C1CC4)[C@H]23 (stereo not given in full) | 63% | 23 µM | –
